Screening data deposited in PubChem by several laboratories.
An excerpt weighted towards active compounds, which were near 3.3% of everything screened.
ABCG2 block = human ABCG2 inhibition, ABCB1 as counter-screen. IgMXP3 cells, JC-1 efflux, flow cytometry. AID 1325. Q9UNQ0. inhibition, % at 6.6 µM. actives 0.1% (n = 190,000);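 active means inhibition above 80%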
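Assay system – ABCG2 IgMXP3 and barcoded ABCB1 CCRF-Adr cell mix · Input – 3 million cells/mL in well · Reagent – JC-1 fluorescent substrate · Compound – single test compound dose, 6.6 µM final · Timing – 10 min exposure at 25 °C with rotation, no wash · Detection – flow cytometry of retained JC-1 fluorescence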
PMI activator = increases human mannose-6-phosphate isomerase activity; purified human PMI, coupled resazurin fluorescence, 20 min; active compounds read high; 1 = vehicle control, 0 substrate-free wells; activation factor at 20 µM; actives 0.005% (n = 190,000);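 active means activation factor of 2 or more at 20 µM, relative to plate controls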
ABCB1 inh = inhibitors of human ABCB1 transporter, ABCG2 counter-screen; CCRF-Adr cells, JC-1 efflux, flow cytometry; inhibition, % at 6.6 µM; P08183; AID 1326; actives 0.067% (n = 190,000); in the data active means inhibition above about 40%;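 further: higher value means more JC-1 retained so stronger ABCB1 efflux block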
Target sequence (P08183 whole entry, looked up): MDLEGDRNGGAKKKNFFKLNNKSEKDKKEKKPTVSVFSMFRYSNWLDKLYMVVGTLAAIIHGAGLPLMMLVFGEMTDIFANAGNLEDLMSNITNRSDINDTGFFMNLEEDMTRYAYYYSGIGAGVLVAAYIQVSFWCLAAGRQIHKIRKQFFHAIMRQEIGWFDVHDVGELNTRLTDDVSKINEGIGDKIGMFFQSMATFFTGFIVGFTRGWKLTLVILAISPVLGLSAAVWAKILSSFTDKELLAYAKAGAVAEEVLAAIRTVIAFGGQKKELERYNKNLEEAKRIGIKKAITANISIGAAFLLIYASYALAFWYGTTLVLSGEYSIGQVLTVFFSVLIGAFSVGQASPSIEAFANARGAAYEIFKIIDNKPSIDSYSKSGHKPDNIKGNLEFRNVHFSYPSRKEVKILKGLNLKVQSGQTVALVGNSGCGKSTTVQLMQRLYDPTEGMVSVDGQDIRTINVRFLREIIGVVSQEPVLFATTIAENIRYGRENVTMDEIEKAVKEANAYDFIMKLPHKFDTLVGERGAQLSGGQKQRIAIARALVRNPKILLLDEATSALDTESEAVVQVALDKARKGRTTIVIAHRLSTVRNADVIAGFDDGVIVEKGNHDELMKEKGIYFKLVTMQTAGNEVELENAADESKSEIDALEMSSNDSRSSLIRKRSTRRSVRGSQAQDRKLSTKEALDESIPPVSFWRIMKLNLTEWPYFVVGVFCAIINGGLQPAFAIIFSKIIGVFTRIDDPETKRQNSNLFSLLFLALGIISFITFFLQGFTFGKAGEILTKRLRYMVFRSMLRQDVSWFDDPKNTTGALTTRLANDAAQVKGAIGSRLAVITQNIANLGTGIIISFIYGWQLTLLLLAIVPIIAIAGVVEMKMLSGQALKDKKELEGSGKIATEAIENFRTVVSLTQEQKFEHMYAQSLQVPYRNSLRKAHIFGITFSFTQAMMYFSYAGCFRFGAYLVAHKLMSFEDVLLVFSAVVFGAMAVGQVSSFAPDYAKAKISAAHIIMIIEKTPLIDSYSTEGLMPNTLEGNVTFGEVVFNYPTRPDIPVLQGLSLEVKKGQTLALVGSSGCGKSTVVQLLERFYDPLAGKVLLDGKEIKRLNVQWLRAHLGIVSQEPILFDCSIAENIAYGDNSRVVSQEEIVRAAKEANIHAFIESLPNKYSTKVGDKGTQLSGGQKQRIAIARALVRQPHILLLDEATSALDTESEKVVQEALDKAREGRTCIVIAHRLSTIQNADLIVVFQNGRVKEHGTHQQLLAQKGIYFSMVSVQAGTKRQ
ROMK mod = human ROMK K+ channel modulation, primary screen; B-score at 10 µM; Tet-inducible ROMK, thallium flux fluorescence; actives lie on both sides; P48048; actives 2% (n = 130,000);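 active means signal ratio slope over the read window, or its plate-corrected B-score, at least 3 SD from the plate mean, either direction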;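 further: B-score of the F/F0 ratio slope over 7 to 12 s after thallium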
PMI act satM6P = increases human PMI activity with near-saturating mannose 6-phosphate. P34949. coupled PMI enzyme assay, resazurin fluorescence, 20 min; active compounds read high; 1 = untreated enzyme, 0 = substrate-free blank. activation factor at 20 µM. actives 0.34% (n = 190,000);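 active means activation factor of 2 or more at 20 µM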
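Test system: human phosphomannose isomerase with PGI, G6PDH, diaphorase coupling enzymes; amount: 15 ng/mL PMI; incubation: enzyme reaction with compound 20 min at room temperature; technique: resorufin fluorescence (Ex 544/Em 590 nm) from resazurin via diaphorase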
Cl transport mod = KCC2 (human) Cl- transport modulation | Q9H2X9 | KCC2 cells, thallium flux FluoZin-2 fluorescence | B-score of Tl+ flux slope (higher = more flux/activation; lower = inhibition) at 10 µM | actives 2.2% (n = 190,000);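 active means thallium flux slope and its plate-corrected score both differing from the plate sample mean at a set confidence after two filtering rounds, in either direction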;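 further: slope of fluorescence scaled to starting intensity during 10 to 20 s after thallium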
ROMK retest = retested hit modulating human ROMK potassium channel | shares compounds with ROMK mod | ROMK thallium flux, fluorescence ratio; active compounds read low | normalized thallium flux (F/F0 slope) at 10 µM | actives 54% (n = 3,000) | AID 1917;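 active means Flux at 10 µM at least 3 SD below or above vehicle control mean in one or both replicates; inconclusive means no clear call, values can overlap the other calls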
A number is an active result; n = inactive; u = inconclusive; x = no result shown.

SMILES | ABCG2 block | PMI activator | ABCB1 inh | ROMK mod | PMI act satM6P | Cl transport mod | ROMK retest
CN1C(C(=O)c2ccccc2)=C(N)c2ccccc2S1(=O)=O | n | n | n | 3 | n | n | 0.066
O=C(Nc1cnc2ccccc2c1)c1ccncc1 | n | n | n | x | n | n | x
COc1cc(C2C(C#N)=C(N)Oc3cc(O)ccc32)cc2c1OCO2 (configuration not stated) | n | n | n | n | n | n | x
CCCCCCCC1CC(CSC(=N)N)OC1=O (configuration not stated) | n | n | n | -5 | n | n | 0.058
Cc1ccc(C(=O)OCC(=O)c2c[nH]c3ccccc23)cc1 | n | n | n | n | n | n | x
CC1Cc2nc(SCC(=O)OCc3ccccc3)n(C)c(=O)c2S1 (configuration not stated) | n | n | n | x | n | n | x
COc1ccccc1-c1cc(-c2cc(Cl)ccc2O)n[nH]1 | n | n | n | n | n | x | u
Cc1ccc(S(=O)(=O)NCCN=C(CN2CCCC2)NS(=O)(=O)c2ccc(C)cc2)cc1 | n | n | n | x | n | n | x
CC(C)(C)OC(=O)NCCc1nnc(SCC(=O)Nc2cccc(Cl)c2)o1 | n | n | n | x | n | x | x
Cc1ccc(NS(=O)(=O)c2cc([N+](=O)[O-])ccc2NNC(=S)Nc2cc(C)ccc2C)c(C)c1 | n | n | n | x | n | n | 0.064
Nc1nonc1C(=O)NCCNCc1ccccc1OCc1ccc(F)cc1 | n | n | n | x | n | n | 0.062
Cn1cc(Br)c(C(=O)Nc2sc3c(c2C#N)CCC3)n1 | x | x | x | x | x | n | x
CCOc1ccc(-c2nn(-c3ccccc3)cc2/C=C2\SC(=S)N(C3CCS(=O)(=O)C3)C2=O)cc1 (configuration not stated) | n | n | n | -5.4 | n | n | 0.049
CSc1ccccc1C(=O)NCCOc1ccccc1C | n | n | n | n | n | x | x
O=C(c1ccccc1)N1CCN(c2ncnc3sc4c(c23)CCC4)CC1 | n | n | n | x | n | n | x
Cc1ccc(-c2ccc(SCC(=O)Nc3ccc4c(c3)OCCO4)nn2)cc1 | n | n | n | x | n | n | x
CSc1cccc(CN2CCC(CO)(Cc3cccc(C(F)(F)F)c3)CC2)c1 | n | n | n | -3.5 | n | n | 0.063
CCOC(=O)Nc1csnn1 | x | x | x | x | x | n | x
CCCOc1ccc2c(C)c(CC(=O)OC)c(=O)oc2c1 | n | n | n | n | n | n | x
NS(=O)(=O)c1ccc(CCNC(=O)COC(=O)C2CCCN2C(=O)c2cccs2)cc1 (configuration not stated) | n | n | n | x | n | n | x
COc1ccc(CC(=O)Nc2cccc(-c3nnc(-c4ccccc4)o3)c2)cc1OC | n | n | n | x | n | n | 0.064
COC(CN1C(=O)C(O)=C(C(C)=O)C1c1ccccn1)OC (configuration not stated) | n | n | n | x | n | x | x
O=C(Nc1ccc2c(c1)C(=O)NC2=O)c1ccc2ncsc2c1 | n | n | n | n | n | n | x
CC(=O)C1(C)OC(N)=C(C#N)C(c2ccccc2)C1(C#N)C#N (configuration not stated) | n | n | n | -3.3 | n | n | u
NC(=O)c1ccc(NC(=O)COC(=O)C2(c3ccccc3F)CCCC2)cc1 | n | n | n | -13 | n | n | n
SMILES | ABCG2 block | PMI activator | ABCB1 inh | ROMK mod | PMI act satM6P | Cl transport mod | ROMK retest
CCOC(=O)c1cc2ccccc2n1CCN(CC)CC | n | n | n | 5 | n | n | u
Fc1ccc(-c2ccnc(=S)[nH]2)cc1 | n | n | n | x | n | x | x
Cc1nnnn1/C(=C\c1ccccc1)C(=O)OCC(=O)NC(C)(C)C | n | n | n | -8.2 | n | n | 0.043
CC(C)(C)NC(=O)COC(=O)c1ccccc1Oc1ccccc1 | x | x | x | x | x | n | x
NC(=O)c1sc2nccc(Nc3ccccc3)c2c1N | n | n | n | x | n | n | 0.06
COC(=O)Cc1c(C)c2ccc(OCC(=O)N(C)C)cc2oc1=O | n | n | n | 1.4 | n | n | n
CCCS(=O)(=O)c1c(S(=O)(=O)CCC)c2ccc(C(N)=O)cn2c1C(=O)c1ccc(OC)cc1 | n | n | n | n | n | n | 0.061
COc1ccc(CC(=O)Nc2nc(-c3cc(OC)ccc3OC)cs2)cc1 | n | n | n | n | n | n | x
O=C1Nc2ccccc2/C1=C/c1cnc(-c2ccccc2)[nH]1 | x | x | x | x | x | n | 0.0478
O=C(NCc1n[nH]c(=S)n1-c1ccc(Cl)c(Cl)c1)c1ccc(S(=O)(=O)N2CCOCC2)cc1 | n | n | n | n | n | n | x
O=S(=O)(c1ccc(Cl)s1)N1CCN(Cc2ccccc2)CC1 | n | n | n | n | n | n | x
O=[N+]([O-])c1ccc2c(c1)/C(=N\O)c1ccccc1-2 | x | x | x | -2.9 | x | n | u
Cc1ccc(S(=O)(=O)N2CCOCC2)cc1C(=O)NC(=S)N1CC(C)OC(C)C1 (configuration not stated) | x | x | x | x | x | n | x
Cc1nc2ccccc2nc1OCc1ccc([N+](=O)[O-])cc1 | n | n | n | n | n | n | x
O=C(Nc1cccc(Cl)c1)Nn1cnnc1 | x | x | x | x | x | n | x
Cc1ccc(S(=O)(=O)NC2=NCN(C3CCCCC3)CN2)cc1 | n | n | n | x | n | n | u
COc1cc(C(C)=O)ccc1OCC(=O)c1cc(C)n(C2CC2)c1C | n | n | n | n | n | x | x
O=C(CCCC(=O)N1CCN(c2ccc([N+](=O)[O-])cc2)CC1)c1ccccc1 | n | n | n | -3.2 | n | n | 0.058
COc1ccc(N(C(=O)CCC(=O)Nc2cc(C)on2)C(C(=O)NC2CCCC2)c2ccco2)cc1 (configuration not stated) | n | n | n | n | n | n | x
CC(=O)c1c(C)c2c(n1CCN(C)C)CCCC2 | n | n | n | 3.5 | n | x | n
COc1ccc2c(n1)Sc1nc3ccccc3nc1N2 | x | x | x | x | x | n | 0.0566
Cc1noc(C)c1COC(=O)c1ccc2c(c1)S(=O)(=O)c1ccccc1C2=O | n | n | n | x | n | n | n
Clc1ncnc2scc(-c3ccc(Br)cc3)c12 | n | n | n | n | n | n | x
COC(=O)CN1C(C)=Nc2ccc(C)cc2C1c1ccccc1 (configuration not stated) | n | n | n | n | n | n | x
CCNC(=S)NNC(=O)c1ccccc1OC(F)F | n | n | n | n | n | n | x
CCOc1cccc(NC(=O)CSc2nc(C)c3c(c2C#N)CCCC3)c1 | n | n | n | x | n | n | n
Cc1sc(NC(=O)c2ccccc2)c(C(c2ccc(Cl)cc2)N2CCN(CCO)CC2)c1C (configuration not stated) | n | n | n | -2.41 | n | n | n
